# Experimental data from different studies.
# Protocols differ between the studies behind these lines.
# SIRT3: NAD-dependent protein deacetylase sirtuin-3, mitochondrial (SIRT3, Homo sapiens, UniProt Q9NTG7)
# PTGS1: Prostaglandin G/H synthase 1 (PTGS1, Ovis aries, UniProt P05979)
Structure (SMILES),target,assay,test system,setting,inhibition
CN1CCN(CCCOc2ccc(=O)n(-c3ccc(Cl)c(Cl)c3)n2)CC1,"Transient receptor potential cation channel subfamily V member 1 (TRPV1, Homo sapiens, UniProt Q8NER1)",ligand displacement,,1 µM,17.1%
O=C(NC1CCC1)[C@H](Cc1c[nH]c2ccccc12)NC(=O)[C@H](CCCCNC(=S)NCc1cc(O)no1)NS(=O)(=O)c1cccc(F)c1,SIRT3,"enzyme activity, inhibitor",,30 µM,6%
CC(C)C1CC(=O)c2cc(Cl)cc(Br)c2O1 (centres unmarked),SIRT3,"enzyme activity, inhibitor, fluorescence",,200 µM,4.4%
O=C(c1ccc(Cl)cc1)N(Cc1ccccc1)C1CCCCC1,"Gamma-aminobutyric acid receptor subunit alpha-1 (GABRA1, Homo sapiens, UniProt P14867)",cell-free assay,,10 µM,-34.8%
C[C@@H](NC(=O)[C@H](CCCCNC(=O)C(F)(F)F)NS(C)(=O)=O)C(=O)N[C@@H](CCCNC(=N)N)C(N)=O,SIRT3,"enzyme activity, inhibitor",,100 µM,10%
CCCCC[C@H]1CC(=O)c2cc(Cl)cc(Br)c2O1,SIRT3,"enzyme activity, inhibitor, fluorescence",,200 µM,3.9%
NC(=O)CCNC(=S)NCCCC[C@H](NS(=O)(=O)c1cccc(F)c1)C(=O)N[C@@H](Cc1c[nH]c2ccccc12)C(=O)NC1CCC1,SIRT3,"enzyme activity, inhibitor",,10 µM,30%
Cc1ccc(S(=O)(=O)n2cc(CCC3CC(=O)c4cc(Cl)cc(Br)c4O3)c3ccccc32)cc1 (centres unmarked),SIRT3,"enzyme activity, inhibitor, fluorescence",,200 µM,13%
C[C@@H]1O[C@@H](O[C@H]2[C@H](Oc3c(-c4ccc(O)cc4)oc4cc(O)cc(O)c4c3=O)O[C@H](CO[C@@H]3O[C@H](CO)[C@@H](O)[C@H](O)[C@H]3O)[C@@H](O)[C@@H]2O)[C@H](O)[C@H](O)[C@H]1O,PTGS1,"enzyme activity, inhibitor, absorbance",,50 µM,76.2%
O=C(Nc1cccc(C(=O)Nc2ccc3[nH]ncc3c2)c1)Nc1ccccc1F,"BDNF/NT-3 growth factors receptor (NTRK2, Homo sapiens, UniProt Q16620)","enzyme activity, inhibitor, FRET",,1 µM,27.8%
CC(=S)NCCCC[C@H](NC(=O)OCc1ccccc1)C(=O)N[C@@H](Cc1c[nH]c2ccccc12)C(=O)N[C@@H](CCC(=O)O)C(N)=O,SIRT3,"enzyme activity, inhibitor",,10 µM,9%
CCCCCC1CC(O)c2cc(Cl)cc(Br)c2O1 (centres unmarked),SIRT3,"enzyme activity, inhibitor, fluorescence",,200 µM,3.6%
CCCCCCCCCCCCNC(=S)NCCCC[C@H](NC(=O)OCc1ccccc1)C(=O)N[C@@H](Cc1c[nH]c2ccccc12)C(=O)N[C@@H](CCC(=O)O)C(N)=O,SIRT3,"enzyme activity, inhibitor",,10 µM,21%
COc1ccc2c(c1)C(CC(=O)O)=C/C2=C\c1ccc(-c2ccccc2)cc1,PTGS1,"enzyme activity, inhibitor",,4 µM,49%
CC(=S)NCCCC[C@H](NC(=O)OCc1ccccc1)C(=O)N[C@@H](Cc1c[nH]c2ccccc12)C(=O)N[C@@H](CCCNC(=N)N)C(N)=O,SIRT3,"enzyme activity, inhibitor",,10 µM,43%
CCCCCCCC1CC(=O)c2cc(Cl)cc(Br)c2O1 (centres unmarked),SIRT3,"enzyme activity, inhibitor, fluorescence",,200 µM,8.3%
CN(C)C1CCN(CC#Cc2nn(C3CCCC3)c3nc(NCc4ccccc4)ncc23)C1 (centres unmarked),"Serine/threonine-protein kinase Nek2 (NEK2, Homo sapiens, UniProt P51955)","enzyme activity, inhibitor, FRET",,0.1 µM,2%
CN1CC(Oc2cnc(C#N)cc2-c2ccn3nc(NC(=O)C4CC4)cc3c2)C1,"Transcription initiation factor TFIID subunit 1-like (TAF1L, Homo sapiens, UniProt Q8IZX4)","enzyme activity, inhibitor",,1 µM,-5%
O=C(COc1ccc2cc(C(=O)Nc3ccccc3)ccc2c1)NCc1ccc(O)c(O)c1,"Signal transducer and activator of transcription 5A, SH2 (Homo sapiens, UniProt P42229)","ligand displacement, FP",,100 µM,1%
C=CN1CCCn2c1nc1c2c(=O)n(C)c(=O)n1C,"Adenosine receptor A2a (Adora2a, Rattus norvegicus, UniProt P30543)","ligand displacement, radioligand",,"25 µM, cell membranes",47%
O=C1CC(CCNC(=S)NCCCC[C@H](NS(=O)(=O)c2cccc(F)c2)C(=O)N[C@@H](Cc2c[nH]c3ccccc23)C(=O)NC2CCC2)=NO1,SIRT3,"enzyme activity, inhibitor",,10 µM,40%
CCCCCCCCCCCCNC(=S)NCCCC[C@H](NC(=O)OCc1ccccc1)C(=O)N[C@@H](Cc1c[nH]c2ccccc12)C(=O)N[C@@H](CCCCN)C(N)=O,SIRT3,"enzyme activity, inhibitor",,10 µM,21%
C[C@@H]1O[C@@H](OC[C@H]2O[C@@H](O[C@H]3[C@H](Oc4c(-c5ccc(O)cc5)oc5cc(O)cc(O)c5c4=O)O[C@H](CO)[C@@H](O)[C@@H]3O)[C@H](O)[C@@H](O)[C@@H]2O)[C@H](O)[C@H](O)[C@H]1O,PTGS1,"enzyme activity, inhibitor, absorbance",,50 µM,53.3%
CCCC1CC(=O)c2cc(Cl)cc(Br)c2O1 (centres unmarked),SIRT3,"enzyme activity, inhibitor, fluorescence",,200 µM,7%
CCCCCCCCCCCCNC(=S)NCCCC[C@H](NC(=O)OCc1ccccc1)C(=O)N[C@@H](Cc1c[nH]c2ccccc12)C(=O)N[C@@H](CCCNC(=N)N)C(N)=O,SIRT3,"enzyme activity, inhibitor",,10 µM,62%
O=C(NC1CCC1)[C@H](Cc1c[nH]c2ccccc12)NC(=O)[C@H](CCCCNC(=S)NCc1n[nH]c(=S)o1)NS(=O)(=O)c1cccc(F)c1,SIRT3,"enzyme activity, inhibitor",,30 µM,12%
CCCCCCCCCCCCNC(=S)NCCCC[C@H](NC(=O)OCc1ccccc1)C(=O)N[C@@H](CCCCN)C(=O)N[C@@H](CCCNC(=N)N)C(N)=O,SIRT3,"enzyme activity, inhibitor",,1 µM,54%
COc1cc(NC(C)=O)c(Cl)cc1C(=O)Nc1nccs1,"Type-2 angiotensin II receptor (AGTR2, Homo sapiens, UniProt P50052)",cell-free assay,,10 µM,2.7%
C[C@@H]1O[C@@H](OC[C@H]2O[C@@H](Oc3c(-c4ccc(O)cc4)oc4cc(O)cc(O)c4c3=O)[C@H](O[C@@H]3O[C@H](CO)[C@@H](O)[C@H](O)[C@H]3O)[C@@H](O)[C@@H]2O)[C@H](O)[C@H](O)[C@H]1O,PTGS1,"enzyme activity, inhibitor, absorbance",,50 µM,72.6%
CNc1cc(Oc2cc(C(=O)Nc3cc(N4CCN(C)CC4)cc(C(F)(F)F)c3)ccc2C)ncn1,"STE20-related kinase adapter protein alpha (STRADA, Homo sapiens, UniProt Q7RTN6)","target engagement in cells, inhibitor, chemoproteomics",Huh-7,1 µM,-86.8%
Oc1cccc(Nc2nc(-c3ccc(F)cc3F)cs2)c1,"Sodium-dependent serotonin transporter (SLC6A4, Homo sapiens, UniProt P31645)",cell-free assay,,10 µM,-7.7%
CCCCCC1CC(=O)c2cc([N+](=O)[O-])ccc2O1 (centres unmarked),SIRT3,"enzyme activity, inhibitor, fluorescence",,200 µM,16%
CCCCCCCCCCCCNC(=S)NCCCC[C@H](NC(=O)OCc1ccccc1)C(=O)N[C@@H](Cc1c[nH]c2ccccc12)C(=O)N[C@@H](CCCCNC(=N)N)C(N)=O,SIRT3,"enzyme activity, inhibitor",,10 µM,20%
O=c1cc(-c2ccccc2)oc2c(Br)cc(Cl)cc12,SIRT3,"enzyme activity, inhibitor, fluorescence",,200 µM,12%
CCN(CC)c1ccc(C2=NNC(=O)CC2C)cc1[N+](=O)[O-] (centres unmarked),"cGMP-inhibited 3',5'-cyclic phosphodiesterase 3B (PDE3B, Homo sapiens, UniProt Q13370)","enzyme activity, inhibitor",,0.1 µM,97%
